According to ChEMBL document CHEMBL4376902, “CN128: A New Orally Active Hydroxypyridinone Iron Chelator” (J Med Chem, 2020):

Columns and labels:
[1] = Apparent volume of distribution in Sprague-Dawley rat at 600 umol/kg, po measured up to 1440 mins by LC/MS/MS analysis; assay type: ADME, organism-based; conditions: in vivo, 24 h
Cytochrome P450 2C9 = Cytochrome P450 2C9 (Homo sapiens, UniProt P11712); experiment: Inhibition of CYP2C9 in human liver microsomes; assay type: ADME
Cytochrome P450 3A4 = Cytochrome P450 3A4 (Homo sapiens, UniProt P08684); experiment: Inhibition of CYP3A4 in human liver microsomes; assay type: ADME
Cytochrome P450 3A4, sequence (P08684 whole entry): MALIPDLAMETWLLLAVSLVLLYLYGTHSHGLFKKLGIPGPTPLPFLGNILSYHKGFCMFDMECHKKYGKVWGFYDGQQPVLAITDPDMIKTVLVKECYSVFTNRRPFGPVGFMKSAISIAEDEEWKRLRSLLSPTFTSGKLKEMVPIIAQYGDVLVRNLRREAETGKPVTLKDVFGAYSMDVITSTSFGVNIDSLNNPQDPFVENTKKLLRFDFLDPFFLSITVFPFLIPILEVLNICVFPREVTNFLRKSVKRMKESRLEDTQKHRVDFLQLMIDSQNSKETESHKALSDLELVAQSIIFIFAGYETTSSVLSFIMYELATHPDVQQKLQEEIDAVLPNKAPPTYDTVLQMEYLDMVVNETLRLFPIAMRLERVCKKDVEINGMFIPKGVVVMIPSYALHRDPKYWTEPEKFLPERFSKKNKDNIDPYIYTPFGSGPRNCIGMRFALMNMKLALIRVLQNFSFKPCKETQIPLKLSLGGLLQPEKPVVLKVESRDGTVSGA

[2] = Binding affinity to Mg2+ ion assessed as pM value by spectrophotometric titration method
[3] = Drug level in rat intestine at 150 umol/kg, po measured measured up to 6 hrs by LC-MS/MS analysis; assay type: ADME, organism-based; conditions: in vivo
Summary of the method: (§1)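 Single oral dose of 150 μmol/kg to SD rats, half male and half female, n=6 per group. Rats decapitated at 10 min, 30 min, 2 h and 6 h. Tissues dissected, saline-washed, weighed and homogenised in acetonitrile/water 1:9 (125 mg/mL). Drug level measured against plasma; mean ± SE.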

[4] = Drug level in rat kidney at 150 umol/kg, po measured measured up to 6 hrs by LC-MS/MS analysis; assay type: ADME, organism-based; conditions: in vivo; summary of the method: as §1
Rattus norvegicus = experiment: Iron scavenging activity in iron-overloaded rat assessed as iron removal efficacy at 75 to 1200 umol/kg, po; assay type: functional, organism-based
Summary of the method: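 Male SD rats (300 g), fasted overnight, given about 1 μC 59Fe-ferritin i.v. under isoflurane; chelator by oral gavage 1 h later; doses 75, 150, 300, 600 and 1200 μmol/kg. Rats housed in metabolic cages, food returned 1 h post-dose; killed 24 h after ferritin injection. Urine, faeces, liver and gut gamma-counted. Iron removal expressed as % efficacy.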

[5] = Cmax in Sprague-Dawley rat at 600 umol/kg, po measured up to 1440 mins by LC/MS/MS analysis; assay type: ADME, organism-based; design: dose 600 umol/kg, route oral; conditions: in vivo
[6] = Drug metabolism in rat bile assessed as (2S,3S,4S,5R,6R)-3,4,5-trihydroxy-6-[(2R)-2-(3-hydroxy-2-methyl-4-oxo-1-pyridyl)-3-phenylpropoxy]tetrahydropyran-2-carboxylic acid/(2S,3S,4S,5R,6S)-6-[[1-[(1R)-1-benzyl-2-hydroxyethyl]-2-methyl-4-oxo-3-pyridyl]oxy]-3,4,5-trihydroxy-tetrahydropyran-2-carboxylic acid ratio formation at 150 umol/kg, po measured over 8 hrs by LC/TOF/MS/MS analysis; assay type: ADME, organism-based; conditions: in vivo
Summary of the method: (§2)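 Bile collected from rats after an oral dose of 150 μmol/kg. Metabolites characterised by β-glucuronidase hydrolysis and LC-TOFMS/MS. M2/M1 ratio followed over 8 h.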

[7] = AUC (0 to infinity) in Sprague-Dawley rat at 600 umol/kg, po measured up to 1440 mins by LC/MS/MS analysis; assay type: ADME, organism-based; design: dose 600 umol/kg, time infinity, route oral; conditions: in vivo, 24 h
[8] = Binding affinity to Co2+ ion assessed as affinity constant by spectrophotometric titration method
Cytochrome P450 2B6 = target: T1, Cytochrome P450 2B6 (Homo sapiens, UniProt P20813); experiment: Inhibition of CYP2B6 in human liver microsomes; assay type: ADME
T1 sequence (P20813 whole entry): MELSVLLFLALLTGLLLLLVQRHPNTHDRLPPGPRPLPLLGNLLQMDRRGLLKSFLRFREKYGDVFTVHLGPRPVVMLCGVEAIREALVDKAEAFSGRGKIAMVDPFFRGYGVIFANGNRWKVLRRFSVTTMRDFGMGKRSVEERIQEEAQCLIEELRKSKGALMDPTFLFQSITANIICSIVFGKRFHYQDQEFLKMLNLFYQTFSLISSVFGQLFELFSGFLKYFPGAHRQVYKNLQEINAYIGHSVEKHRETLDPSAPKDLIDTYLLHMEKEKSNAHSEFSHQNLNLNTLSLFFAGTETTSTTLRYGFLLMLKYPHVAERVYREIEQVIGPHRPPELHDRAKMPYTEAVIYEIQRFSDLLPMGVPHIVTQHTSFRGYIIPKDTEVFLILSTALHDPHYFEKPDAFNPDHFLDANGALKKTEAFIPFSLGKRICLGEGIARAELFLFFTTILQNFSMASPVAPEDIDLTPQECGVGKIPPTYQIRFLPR

[9] = Toxicity in Sprague-Dawley rat assessed as induction of histopathological changes in thymus at 25 to 116 mg/kg, po dosed daily for 4 weeks and measured after additional 4 weeks period in absence of drug; assay type: organism-based; conditions: in vivo, 672 h
Cytochrome P450 2D6 = Cytochrome P450 2D6 (Homo sapiens, UniProt P10635); experiment: Inhibition of CYP2D6 in human liver microsomes; assay type: ADME
Cytochrome P450 2D6, sequence (P10635 whole entry): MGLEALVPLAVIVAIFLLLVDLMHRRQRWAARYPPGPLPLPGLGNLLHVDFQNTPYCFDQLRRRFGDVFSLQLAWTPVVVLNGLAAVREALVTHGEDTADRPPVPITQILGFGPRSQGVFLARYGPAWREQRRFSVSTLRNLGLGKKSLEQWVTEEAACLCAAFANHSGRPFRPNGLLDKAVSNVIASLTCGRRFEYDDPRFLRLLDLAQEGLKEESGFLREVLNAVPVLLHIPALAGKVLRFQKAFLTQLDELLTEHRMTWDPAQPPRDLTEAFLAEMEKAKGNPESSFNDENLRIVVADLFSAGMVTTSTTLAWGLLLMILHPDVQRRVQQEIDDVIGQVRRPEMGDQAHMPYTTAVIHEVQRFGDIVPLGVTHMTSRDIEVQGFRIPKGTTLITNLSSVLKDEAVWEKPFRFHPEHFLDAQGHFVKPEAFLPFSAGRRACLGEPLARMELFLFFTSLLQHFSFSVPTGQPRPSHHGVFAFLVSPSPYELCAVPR

[10] = Genotoxicity in Salmonella typhimurium by Ames test; assay type: toxicity; conditions: salmonella enterica subsp. enterica serovar typhimurium
[11] = Drug metabolism in rat bile assessed as (2S,3S,4S,5R,6R)-3,4,5-trihydroxy-6-[(2R)-2-(3-hydroxy-2-methyl-4-oxo-1-pyridyl)-3-phenylpropoxy]tetrahydropyran-2-carboxylic acid formation at 150 umol/kg, po by LC/TOF/MS/MS analysis; assay type: ADME, organism-based; conditions: in vivo; summary of the method: as §2
Cytochrome P450 2C8 = target: T2, Cytochrome P450 2C8 (Homo sapiens, UniProt P10632); experiment: Inhibition of CYP2C8 in human liver microsomes; assay type: ADME
T2 sequence (P10632 whole entry): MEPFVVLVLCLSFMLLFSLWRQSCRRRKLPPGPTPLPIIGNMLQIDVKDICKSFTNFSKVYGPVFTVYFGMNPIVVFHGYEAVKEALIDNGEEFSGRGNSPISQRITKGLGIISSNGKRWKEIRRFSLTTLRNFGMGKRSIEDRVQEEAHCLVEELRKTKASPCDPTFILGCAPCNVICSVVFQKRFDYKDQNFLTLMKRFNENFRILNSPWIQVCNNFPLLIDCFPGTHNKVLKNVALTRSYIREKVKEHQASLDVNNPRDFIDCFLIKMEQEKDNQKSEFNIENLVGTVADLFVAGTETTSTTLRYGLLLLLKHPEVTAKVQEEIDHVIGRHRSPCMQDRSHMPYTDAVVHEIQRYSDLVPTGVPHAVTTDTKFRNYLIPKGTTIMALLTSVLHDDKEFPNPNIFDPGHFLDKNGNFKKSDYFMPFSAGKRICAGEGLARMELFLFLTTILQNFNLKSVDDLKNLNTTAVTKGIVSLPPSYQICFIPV

Mus musculus = experiment: Toxicity in mouse assessed as reduction in eosinophils counts at 200 mg/kg, po dosed once daily for 2 months as 5 days per week schedule; conditions: in vivo, 120 h
[12] = Binding affinity to Fe3+ ion assessed as affinity constant by spectrophotometric titration method
Summary of the method: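 Automated spectrophotometric titration with 0.1 M KOH in 0.1 pH steps, 3 min equilibration per step, 50 mm cuvette, iron complexes at ca. 40 µM. Titrated in competition with metal hydrolysis species up to pH 12.0. Hydrolysis constants taken from critical compilations. Iron spectra fitted over 400–700 nm.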

[13] = Apparent clearance in Sprague-Dawley rat at 300 umol/kg, po measured up to 1440 mins by LC/MS/MS analysis; assay type: ADME, organism-based; conditions: in vivo, read-out: CL(app) (converted)
[14] = Acid dissociation constant, pKa2 of the compound over pH 1.8 to 11.0 by spectrophotometric titration method; assay type: physicochemical
Summary of the method: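 Automated spectrophotometric titration with 0.1 M KOH in 0.1 pH-unit steps. Reading accepted as stable when drift was <0.01 pH unit after a 1.5 min incubation. 10 mm path length cuvette. Spectra fitted by computer to obtain the pKa values.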

Cytochrome P450 2C9, sequence (P11712 whole entry): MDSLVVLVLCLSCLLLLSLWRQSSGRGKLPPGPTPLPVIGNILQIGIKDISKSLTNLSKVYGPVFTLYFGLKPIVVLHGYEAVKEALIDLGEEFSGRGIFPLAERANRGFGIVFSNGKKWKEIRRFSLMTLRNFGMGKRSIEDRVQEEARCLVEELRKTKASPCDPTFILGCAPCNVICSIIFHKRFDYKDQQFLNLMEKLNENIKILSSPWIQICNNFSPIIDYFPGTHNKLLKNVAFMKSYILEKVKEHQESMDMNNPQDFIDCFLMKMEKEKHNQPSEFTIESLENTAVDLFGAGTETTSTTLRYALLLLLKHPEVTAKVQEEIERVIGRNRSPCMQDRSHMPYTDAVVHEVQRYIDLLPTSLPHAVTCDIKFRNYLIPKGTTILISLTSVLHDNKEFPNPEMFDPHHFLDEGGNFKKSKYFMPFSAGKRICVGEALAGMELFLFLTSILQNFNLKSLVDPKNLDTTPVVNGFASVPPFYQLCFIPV

Cc1c(O)c(O)cc[n+]1[C@@H](CO)Cc1ccccc1.[Cl-]
Vz [1]: 4.29 L/kg
IC50 (Cytochrome P450 2C9): > 200 µM
IC50 (Cytochrome P450 3A4): > 200 µM
pM [2]: 7.59
Drug uptake [3]: Not Active
Drug uptake [4]: Not Active
Activity (Rattus norvegicus): Dose-dependent effect
Cmax [5]: 70 µg/mL
Ratio [6]: 2.3 to 6.9
AUC [7]: 181 µg·h/mL
log K [8]: 6.6
IC50 (Cytochrome P450 2B6): > 200 µM
Activity [9]: Non-Toxic
IC50 (Cytochrome P450 2D6): > 200 µM
Activity [10]: Non-Toxic
Drug metabolism [11]: Metabolite_Detected
IC50 (Cytochrome P450 2C8): > 200 µM
Activity (Mus musculus): Non-Toxic
K [12]: 19.8 pM
log K [12]: 14.8
CL/F [13]: 15.3 mL/min/kg
pKa [14]: 9.9
